# Assay results as given in ChEMBL document CHEMBL4411287, “Discovery and optimization of a series of 3-substituted indazole derivatives as multi-target kinase inhibitors for the treatment of lung squamous cell carcinoma” (Eur J Med Chem, 2019).
# Assays:
# [1] = biological target: Cyclin-dependent kinase 1 (Homo sapiens) (UniProt P06493); assay: Inhibition of CDK1 (unknown origin) at 1000 nM relative to control
# NCI-H1581 [2] = assay: Antitumor activity against human NCI-H1581 cells xenografted in po dosed nude mouse assessed as tumor growth inhibition administered as qd for 7 to 10 days; assay type: functional, organism-based
# Method in brief: (§1)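 Female nude mice, 4-6 weeks old. NCI-H1581 cells (5×10^6 in 200 µL) injected s.c., grown to 700-800 mm³, then 1-mm³ fragments implanted s.c. by trocar. At 100-150 mm³ animals were randomized (vehicle n=12, treated n=6) and dosed orally once daily for 7 days. Tumours measured twice weekly, volume = length×width²/2. TGI calculated from change in tumour volume versus vehicle on the final day, with Student's t-test.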
# [3] = biological target: Platelet-derived growth factor receptor beta (Homo sapiens) (UniProt P09619); assay: Inhibition of PDGFR-beta (unknown origin) at 1000 nM relative to control
# Method in brief: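 ELISA with purified recombinant kinase on plates precoated with poly(Glu,Tyr) 4:1 at 20 µg/mL. ATP 10 µM in HEPES pH 7.4 buffer with MgCl2, MnCl2, Na3VO4 and DTT. Run 60 min at 37 °C. Detected with anti-phosphotyrosine PY99, HRP secondary antibody and o-phenylenediamine, read at 490 nm. Inhibition % = [1 − A490/A490 control]×100. 1% DMSO as negative control.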
# [4] = biological target: ALK tyrosine kinase receptor (Homo sapiens) (UniProt Q9UM73); assay: Inhibition of ALK (unknown origin) at 100 nM relative to control
# [5] = biological target: Cyclin-dependent kinase 4 (Homo sapiens) (UniProt P11802); assay: Inhibition of CDK4 (unknown origin) at 10 nM relative to control
# Sequence of Cyclin-dependent kinase 4 (Homo sapiens) (P11802 whole entry): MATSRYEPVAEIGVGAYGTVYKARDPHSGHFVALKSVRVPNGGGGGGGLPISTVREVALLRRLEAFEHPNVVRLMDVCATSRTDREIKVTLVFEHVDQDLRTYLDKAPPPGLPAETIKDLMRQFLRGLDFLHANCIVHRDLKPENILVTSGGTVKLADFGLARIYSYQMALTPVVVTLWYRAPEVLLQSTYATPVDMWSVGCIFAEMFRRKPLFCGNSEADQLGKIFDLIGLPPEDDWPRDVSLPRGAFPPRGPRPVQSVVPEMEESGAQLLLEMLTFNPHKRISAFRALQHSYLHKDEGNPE
# [6] = biological target: Epidermal growth factor receptor (Homo sapiens) (UniProt P00533); assay: Inhibition of EGFR (unknown origin) at 10 nM relative to control
# Sequence of Epidermal growth factor receptor (Homo sapiens) (P00533 whole entry): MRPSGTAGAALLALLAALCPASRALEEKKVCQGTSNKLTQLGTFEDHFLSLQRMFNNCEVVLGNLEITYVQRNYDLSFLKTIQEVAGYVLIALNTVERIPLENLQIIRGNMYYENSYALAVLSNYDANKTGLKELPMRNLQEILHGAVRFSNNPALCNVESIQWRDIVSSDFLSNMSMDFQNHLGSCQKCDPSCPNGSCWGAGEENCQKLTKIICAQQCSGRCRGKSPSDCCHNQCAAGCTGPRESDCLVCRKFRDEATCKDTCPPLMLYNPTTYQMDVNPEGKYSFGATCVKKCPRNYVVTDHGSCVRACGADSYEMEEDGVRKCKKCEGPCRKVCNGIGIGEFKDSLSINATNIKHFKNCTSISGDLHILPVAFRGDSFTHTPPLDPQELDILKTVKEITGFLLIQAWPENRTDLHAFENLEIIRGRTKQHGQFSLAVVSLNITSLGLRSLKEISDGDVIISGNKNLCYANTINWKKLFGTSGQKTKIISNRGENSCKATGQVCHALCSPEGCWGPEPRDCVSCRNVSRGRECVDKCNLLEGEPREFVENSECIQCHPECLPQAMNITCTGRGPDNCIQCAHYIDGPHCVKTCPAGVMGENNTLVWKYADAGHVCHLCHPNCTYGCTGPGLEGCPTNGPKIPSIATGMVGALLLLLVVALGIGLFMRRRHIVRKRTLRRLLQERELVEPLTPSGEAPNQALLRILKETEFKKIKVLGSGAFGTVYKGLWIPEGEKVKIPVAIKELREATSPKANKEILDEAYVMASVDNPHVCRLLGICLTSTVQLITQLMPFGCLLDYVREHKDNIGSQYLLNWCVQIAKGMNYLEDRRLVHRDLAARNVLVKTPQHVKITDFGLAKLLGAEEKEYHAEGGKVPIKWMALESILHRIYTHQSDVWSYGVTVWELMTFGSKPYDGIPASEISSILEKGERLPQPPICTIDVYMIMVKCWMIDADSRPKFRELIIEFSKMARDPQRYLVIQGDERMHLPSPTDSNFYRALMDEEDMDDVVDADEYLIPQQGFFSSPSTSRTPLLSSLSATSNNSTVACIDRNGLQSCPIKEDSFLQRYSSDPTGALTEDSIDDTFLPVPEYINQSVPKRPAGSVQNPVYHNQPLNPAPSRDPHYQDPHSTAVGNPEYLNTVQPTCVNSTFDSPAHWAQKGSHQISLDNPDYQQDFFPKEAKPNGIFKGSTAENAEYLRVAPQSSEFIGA
# [7] = biological target: Cyclin-dependent kinase 4 (Homo sapiens) (UniProt P11802); assay: Inhibition of CDK4 (unknown origin) at 100 nM relative to control
# NCI-H1581 [8] = assay: Antitumor activity against human NCI-H1581 cells xenografted in nude mouse assessed as tumor growth inhibition at 10 mg/kg, po qd for 7 to 10 days relative to control; assay type: functional; settings: read-out: TGI; method in brief: as §1
# [9] = biological target: Receptor tyrosine-protein kinase erbB-2 (Homo sapiens) (UniProt P04626); assay: Inhibition of ErbB2 (unknown origin) at 1000 nM relative to control
# Sequence of Receptor tyrosine-protein kinase erbB-2 (Homo sapiens) (P04626 whole entry, the tested form may be a part): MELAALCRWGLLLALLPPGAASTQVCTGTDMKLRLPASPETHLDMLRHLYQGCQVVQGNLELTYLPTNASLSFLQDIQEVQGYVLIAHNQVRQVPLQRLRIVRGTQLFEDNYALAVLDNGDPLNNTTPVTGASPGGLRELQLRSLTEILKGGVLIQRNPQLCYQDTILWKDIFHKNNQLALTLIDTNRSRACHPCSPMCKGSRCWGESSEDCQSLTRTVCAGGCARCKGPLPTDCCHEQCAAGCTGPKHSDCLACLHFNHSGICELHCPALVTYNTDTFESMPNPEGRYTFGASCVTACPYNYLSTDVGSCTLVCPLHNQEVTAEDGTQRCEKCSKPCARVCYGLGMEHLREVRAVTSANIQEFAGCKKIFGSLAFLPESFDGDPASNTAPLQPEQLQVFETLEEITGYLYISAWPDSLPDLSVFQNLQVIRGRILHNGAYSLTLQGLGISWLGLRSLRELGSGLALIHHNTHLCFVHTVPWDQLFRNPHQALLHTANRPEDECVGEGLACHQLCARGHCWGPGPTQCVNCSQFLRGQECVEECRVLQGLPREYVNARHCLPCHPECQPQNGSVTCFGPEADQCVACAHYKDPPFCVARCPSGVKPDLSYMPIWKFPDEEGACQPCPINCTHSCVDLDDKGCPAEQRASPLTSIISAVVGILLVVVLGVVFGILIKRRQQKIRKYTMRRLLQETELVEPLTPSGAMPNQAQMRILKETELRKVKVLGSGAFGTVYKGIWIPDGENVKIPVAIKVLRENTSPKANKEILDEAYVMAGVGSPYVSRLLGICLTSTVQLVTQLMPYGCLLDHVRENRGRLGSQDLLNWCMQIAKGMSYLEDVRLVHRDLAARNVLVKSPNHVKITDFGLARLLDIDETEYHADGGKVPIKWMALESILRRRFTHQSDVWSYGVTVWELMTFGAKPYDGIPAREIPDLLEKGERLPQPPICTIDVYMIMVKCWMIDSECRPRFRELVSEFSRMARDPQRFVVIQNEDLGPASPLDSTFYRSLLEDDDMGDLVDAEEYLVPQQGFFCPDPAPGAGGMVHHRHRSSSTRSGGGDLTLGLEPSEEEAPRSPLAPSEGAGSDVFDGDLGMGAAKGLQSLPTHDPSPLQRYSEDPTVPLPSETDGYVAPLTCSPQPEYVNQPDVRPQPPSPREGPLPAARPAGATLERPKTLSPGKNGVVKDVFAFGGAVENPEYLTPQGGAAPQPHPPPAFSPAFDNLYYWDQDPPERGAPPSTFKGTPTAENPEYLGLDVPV
# Method in brief: (§2)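 Purified recombinant kinase domains run in ELISA on precoated poly(Glu,Tyr) 4:1 (20 µg/mL) with 10 µM ATP in 50 mM HEPES pH 7.4, 50 mM MgCl2, 0.5 mM MnCl2, 0.2 mM Na3VO4, 1 mM DTT; 1% DMSO control; 60 min at 37 °C. Phosphotyrosine read by PY99 antibody, HRP anti-mouse IgG, OPD/H2O2 at 490 nm; inhibition = [1−A490/A490control]×100%; two separate experiments.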
# NCI-H716 = assay: Antiproliferative activity against FGFR2 amplified human NCI-H716 cells after 72 hrs by CCK8 assay; assay type: functional, cell-based; settings: NCI-H716, 72 h
# Method in brief: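 Cells seeded at low density in growth medium and compounds added the next day. Incubated 72 h, then proliferation read by sulforhodamine B, MTT or CCK-8. IC50 obtained by four-parameter concentration-response curve fitting.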
# [10] = biological target: Fibroblast growth factor receptor 3 (Homo sapiens) (UniProt P22607); assay: Inhibition of FGFR3 (unknown origin) at 10 nM relative to control; method in brief: as §2
# Sequence of Fibroblast growth factor receptor 3 (Homo sapiens) (P22607 23-806 limits assumed): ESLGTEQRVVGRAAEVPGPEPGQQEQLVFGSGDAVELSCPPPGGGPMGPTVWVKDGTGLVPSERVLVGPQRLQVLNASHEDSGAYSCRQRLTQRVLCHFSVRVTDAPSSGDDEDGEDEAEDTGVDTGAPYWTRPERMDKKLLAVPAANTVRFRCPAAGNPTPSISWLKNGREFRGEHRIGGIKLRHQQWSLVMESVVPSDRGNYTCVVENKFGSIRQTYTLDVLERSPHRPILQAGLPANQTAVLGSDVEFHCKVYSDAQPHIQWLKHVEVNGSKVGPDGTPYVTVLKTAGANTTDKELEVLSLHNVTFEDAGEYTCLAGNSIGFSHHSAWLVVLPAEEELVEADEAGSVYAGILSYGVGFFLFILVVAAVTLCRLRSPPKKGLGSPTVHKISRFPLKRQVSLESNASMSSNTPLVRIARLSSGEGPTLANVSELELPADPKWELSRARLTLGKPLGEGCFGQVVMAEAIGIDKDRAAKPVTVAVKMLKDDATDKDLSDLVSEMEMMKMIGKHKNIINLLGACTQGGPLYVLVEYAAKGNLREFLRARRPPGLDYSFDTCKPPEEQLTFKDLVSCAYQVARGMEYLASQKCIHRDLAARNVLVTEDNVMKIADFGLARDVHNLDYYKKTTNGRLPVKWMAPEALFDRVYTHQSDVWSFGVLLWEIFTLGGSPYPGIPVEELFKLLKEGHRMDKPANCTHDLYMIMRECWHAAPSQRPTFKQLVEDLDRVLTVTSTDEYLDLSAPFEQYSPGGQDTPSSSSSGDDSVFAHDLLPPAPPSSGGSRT
# [11] = Half life in ICR(CD-1) mouse at 10 mg/kg, po administered via gavage by triple quadrupole mass spectrometric analysis; assay type: ADME, organism-based; settings: in vivo
# Method in brief: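 Oral gavage at 1 mg/mL in 1% Tween80/water to male ICR mice (18-22 g, n=3). Plasma sampled at 0.25, 0.5, 1, 2, 4, 8 and 24 h, protein precipitated with methanol:acetonitrile (1:1) containing internal standard, and quantified by UPLC-triple quadrupole MS. AUC and MRT were taken from per-animal time-concentration curves. Cmax is the maximum plasma level and Tmax the time to reach it.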
# [12] = biological target: T1, Ephrin type-B receptor 2 (Homo sapiens) (UniProt P29323); assay: Inhibition of EPH-B2 (unknown origin) at 10 nM relative to control; method in brief: as §2
# T1 sequence (whole entry): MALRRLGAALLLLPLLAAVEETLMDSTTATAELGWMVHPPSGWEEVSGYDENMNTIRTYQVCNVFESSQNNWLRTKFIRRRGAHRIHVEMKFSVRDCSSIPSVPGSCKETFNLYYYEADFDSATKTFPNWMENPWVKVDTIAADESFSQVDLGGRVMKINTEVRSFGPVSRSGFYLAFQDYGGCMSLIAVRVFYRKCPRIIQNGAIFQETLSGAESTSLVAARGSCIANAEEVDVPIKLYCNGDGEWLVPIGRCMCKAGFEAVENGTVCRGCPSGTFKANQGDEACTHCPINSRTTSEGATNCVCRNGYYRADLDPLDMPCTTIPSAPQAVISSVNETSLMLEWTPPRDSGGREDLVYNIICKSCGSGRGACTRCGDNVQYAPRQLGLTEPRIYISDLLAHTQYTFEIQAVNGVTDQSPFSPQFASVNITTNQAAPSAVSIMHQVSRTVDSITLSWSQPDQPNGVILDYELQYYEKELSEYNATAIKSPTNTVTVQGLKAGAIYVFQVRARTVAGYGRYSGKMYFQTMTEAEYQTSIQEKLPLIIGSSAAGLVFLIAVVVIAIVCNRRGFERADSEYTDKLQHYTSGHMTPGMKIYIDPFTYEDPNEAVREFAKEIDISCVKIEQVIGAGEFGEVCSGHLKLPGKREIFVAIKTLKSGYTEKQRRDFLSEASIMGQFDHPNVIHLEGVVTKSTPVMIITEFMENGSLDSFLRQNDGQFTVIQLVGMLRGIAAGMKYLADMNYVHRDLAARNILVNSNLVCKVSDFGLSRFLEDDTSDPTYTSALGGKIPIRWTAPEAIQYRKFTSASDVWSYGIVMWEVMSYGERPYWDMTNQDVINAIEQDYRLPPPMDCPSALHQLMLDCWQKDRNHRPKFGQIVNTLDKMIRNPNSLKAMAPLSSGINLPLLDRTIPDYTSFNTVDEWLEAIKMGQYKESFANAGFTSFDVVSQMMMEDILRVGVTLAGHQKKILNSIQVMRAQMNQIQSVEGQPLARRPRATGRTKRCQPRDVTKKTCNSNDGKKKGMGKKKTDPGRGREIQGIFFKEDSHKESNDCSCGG
# [13] = biological target: Tyrosine-protein kinase BTK (Homo sapiens) (UniProt Q06187); assay: Inhibition of BTK (unknown origin) at 10 nM relative to control
# Sequence of Tyrosine-protein kinase BTK (Homo sapiens) (Q06187 whole entry): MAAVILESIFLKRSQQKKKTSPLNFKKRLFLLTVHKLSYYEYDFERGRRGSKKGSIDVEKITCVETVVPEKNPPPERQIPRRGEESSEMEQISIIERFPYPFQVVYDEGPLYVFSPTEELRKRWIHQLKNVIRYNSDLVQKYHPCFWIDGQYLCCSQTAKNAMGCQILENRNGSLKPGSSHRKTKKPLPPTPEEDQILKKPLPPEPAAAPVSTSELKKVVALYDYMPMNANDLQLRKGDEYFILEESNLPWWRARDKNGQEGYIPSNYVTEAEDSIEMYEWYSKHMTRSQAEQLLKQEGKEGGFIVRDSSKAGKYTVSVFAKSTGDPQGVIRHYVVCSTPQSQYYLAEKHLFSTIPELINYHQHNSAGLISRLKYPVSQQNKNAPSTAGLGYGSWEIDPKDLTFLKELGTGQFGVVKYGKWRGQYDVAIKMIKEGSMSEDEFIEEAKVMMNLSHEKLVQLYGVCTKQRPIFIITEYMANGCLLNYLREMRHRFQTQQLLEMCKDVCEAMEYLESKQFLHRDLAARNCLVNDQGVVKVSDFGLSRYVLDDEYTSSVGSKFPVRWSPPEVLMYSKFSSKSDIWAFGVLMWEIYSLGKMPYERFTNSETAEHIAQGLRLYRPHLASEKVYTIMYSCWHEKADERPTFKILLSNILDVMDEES
# Sequence of Cyclin-dependent kinase 1 (Homo sapiens) (P06493 whole entry, looked up): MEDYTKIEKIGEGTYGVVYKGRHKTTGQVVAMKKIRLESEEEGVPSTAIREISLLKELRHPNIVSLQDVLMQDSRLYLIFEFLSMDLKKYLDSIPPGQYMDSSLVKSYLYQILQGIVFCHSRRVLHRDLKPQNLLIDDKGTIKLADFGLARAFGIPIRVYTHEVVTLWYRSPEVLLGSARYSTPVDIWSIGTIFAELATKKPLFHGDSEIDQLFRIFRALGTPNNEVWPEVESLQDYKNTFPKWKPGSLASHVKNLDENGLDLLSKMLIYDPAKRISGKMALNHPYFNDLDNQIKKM
structure (smiles),measurement,setting,value
Cc1ccc(C(=O)Nc2cccc(C(F)(F)F)c2)cc1-c1ccc2c(-c3cnn(C4CC4)c3)n[nH]c2c1,inhibition,[1],5.6%
same,TGI,NCI-H1581 [2],Dose-dependent effect
same,inhibition,[3],100%
same,inhibition,[4],71.7%
same,inhibition,[5],4.4%
same,inhibition,[6],10%
same,inhibition,[7],6.8%
same,inhibition in vivo at 10 mg/kg,NCI-H1581 [8],59.7%
same,inhibition,[9],0%
same,IC50,NCI-H716,31.8 nM
same,inhibition,[10],52.3%
same,half-life,[11],3.05 h
same,inhibition,[12],48%
same,inhibition,[13],32%
